Results from PubChem BioAssay AID540324 (Johns Hopkins Ion Channel Center, 2011).
Values without a mark were called inactive. The source made the active and inactive calls.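 Rule for the calls: active = maximum inhibition above 30% at any tested concentration, with a dose response curve fitted; inactive = no inhibition at any dose or no dose response curve.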

Assay: thallium flux inhibition in parental HEK293 cells, SAR follow-up, counter-screen for KCNK9 inhibitor project, cell-based, FluxOR thallium flux, concentration-response, set 2 (AID 540324)
Conditions: FluxOR fluorescence ratio; series mostly up to 30 µM; flux ratio, lower = inhibition: at the top concentration
Outline: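 Assay system: parental HEK293 cells. Probe or stimulus: K+/Tl+ sulfate stimulus, 5x stock. Compound dosing: 10 concentrations. Times: dye loading 90 min at room temperature in dark, compound exposure 20 min. Technique: FluxOR thallium-flux fluorescence. Repeats: at least two replicates per compound.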

SMILES | flux ratio, lower = inhibition | outcome
Cc1cccc(C(=O)Nc2cccc(NC(=O)c3ccccc3OCC(C)C)c2)c1 | 0.117 | 
O=C(Nc1cccc(NC(=O)c2ccccc2Cl)c1)c1ccccc1 | 0.17 | 
CC(C1CC2CCC1C2)n1c(-c2cccc(Cl)c2)n[nH]c1=S (stereo unspecified) | 0.406 | 
CCOc1ccccc1NC(=O)c1cccc(NC(=O)c2cccc(Cl)c2)c1 | 0.159 | 
O=C(Nc1cccc(NC(=O)c2ccc(C(F)(F)F)cc2)c1)c1ccccc1 |  | inactive
O=C(Nc1cccc(NC(=O)c2ccoc2)c1)c1ccccc1 | 0.161 | 
O=C(Nc1cccc(NC(=O)c2cccnc2)c1)c1ccccc1 | 0.207 | 
Cc1ccccc1C(=O)Nc1cccc(NC(=O)c2ccccc2)c1 | 0.152 | 
CCOc1ccccc1NC(=O)c1cccc(NC(=O)c2ccc(C(F)(F)F)cc2)c1 | 0.208 | 
COc1cccc(OC)c1C(=O)Nc1cccc(NC(=O)c2cccc(C)c2)c1 | 0.166 | 
Cc1ccc(-c2n[nH]c(=S)n2C(C)C2CC3CCC2C3)cc1 (stereo unspecified) | 0.453 | 
COc1ccc(C(=O)Nc2cccc(NC(=O)c3ccccc3)c2)cc1 | 0.191 | 
O=C(Nc1cccc(NC(=O)c2ccc(Cl)cc2)c1)c1ccccc1 | 0.215 | 
CCOc1ccccc1C(=O)Nc1cccc(NC(=O)C2CCCC2)c1 | 0.124 | 
CC(C1CC2CCC1C2)n1c(-c2ccoc2)n[nH]c1=S (stereo unspecified) | 0.153 | 
O=C(Nc1cccc(NC(=O)c2ccc(F)cc2)c1)c1ccccc1 | 0.204 | 
CCOc1ccccc1NC(=O)c1cccc(NC(=O)CC2CCCCC2)c1 | 0.151 | 
COc1cccc(-c2n[nH]c(=S)n2C(C)C2CC3CCC2C3)c1 (stereo unspecified) | 0.135 | 

SMILES | flux ratio, lower = inhibition | outcome
CC(C)n1c(-c2ccco2)n[nH]c1=S | 0.144 | 
CCOc1ccccc1NC(=O)c1cccc(NC(=O)c2ccccc2)c1 | 0.157 | 
COc1ccccc1NC(=O)c1cccc(NC(=O)c2ccccc2C(F)(F)F)c1 | 0.175 | 
CCOc1ccccc1NC(=O)c1cccc(NC(=O)c2ccccc2Cl)c1 | 0.121 | 
CC(C1CC2CCC1C2)n1c(-c2ccsc2)n[nH]c1=S (stereo unspecified) | 0.245 | 
CCOc1ccccc1NC(=O)c1cccc(C(=O)NC2CCCC2)c1 | 0.197 | 
CCOc1cccc(NC(=O)c2cccc(NC(=O)C3CCCC3)c2)c1 | 0.139 | 
CC(C)(C)c1ccc(C(=O)Nc2cccc(NC(=O)c3ccccc3)c2)cc1 | 0.185 | 
Cc1cccc(C(=O)Nc2cccc(NC(=O)C3CCCCC3)c2)c1 | 0.17 | 
CCOc1ccccc1NC(=O)c1cccc(NC(=O)c2ccc(OC)cc2)c1 | 0.191 | 
COc1ccccc1NC(=O)c1cccc(NC(=O)c2ccccc2OC)c1 | 0.177 | 
O=C(Nc1cccc(NC(=O)c2ccco2)c1)c1ccccc1 | 0.189 | 
Cc1cccc(C(=O)Nc2cccc(NC(=O)c3ccco3)c2)c1 | 0.164 | 
CC(C1CC2CCC1C2)n1c(-c2ccc(Cl)cc2)n[nH]c1=S (stereo unspecified) | 0.322 | 
Cc1ccc(C(=O)Nc2cccc(NC(=O)c3ccccc3)c2)cc1 | 0.192 | 
COc1ccccc1NC(=O)c1cccc(NC(=O)CC2CCCC2)c1 | 0.154 | 
CC(C1CC2CCC1C2)n1c(-c2ccccc2Cl)n[nH]c1=S (stereo unspecified) | 0.205 | 
Cc1cccc(S(=O)(=O)Nc2cccc(NC(=O)c3ccccc3)c2)c1 | 0.165 | 
